# Screens: PubChem, several laboratories
# A selection: hits, their analogues and other compounds. The true share with any hit is near 3.7%.
# MC4R antagonist: blocks human MC4R cAMP signaling; MC4R-expressing cells, MTII-stimulated cAMP, LANCE TR-FRET; inhibition, % at 6.5 µM; actives 0.48% (n = 360,000); AID 540295;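 active = inhibition above its plate's cutoff, the mean of tested wells on that plate plus 3 SD, cut at about 29% in these data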;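 note: 0% = Melanotan II alone and 100% = Melanotan II plus saturating MCL0020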
# Target sequence (P32245 whole entry, looked up): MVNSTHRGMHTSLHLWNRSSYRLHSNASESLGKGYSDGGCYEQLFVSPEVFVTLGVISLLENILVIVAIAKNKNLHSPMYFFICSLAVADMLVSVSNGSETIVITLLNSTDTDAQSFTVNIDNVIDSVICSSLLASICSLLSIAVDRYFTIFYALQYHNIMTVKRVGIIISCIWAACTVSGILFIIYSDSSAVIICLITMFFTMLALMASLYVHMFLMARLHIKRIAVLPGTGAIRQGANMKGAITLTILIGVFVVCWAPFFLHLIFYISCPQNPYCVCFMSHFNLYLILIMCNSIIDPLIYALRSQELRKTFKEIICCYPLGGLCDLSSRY
#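 Material: U2OS-MC4R stable cell line | Reagent: Melanotan II challenge after compound preincubation | Doses: One concentration, 6.5 µM nominal | Incubation: 30-min compound preincubation, 1-h Melanotan II challenge, 1-h detection, room temperature | Signal: TR-FRET cAMP assay | Replicates: One well per compound, no replicates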
# Myeloid diff 2: promotes myeloid progenitor differentiation; ER-HoxA9 myeloid progenitors, lysozyme-GFP differentiation, flow cytometry; calls only at 10 µM; actives 1% (n = 360,000);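 active = normalized GFP-positive differentiation at or above the plate's own cutoff, the solvent-only control mean plus 3 SD; inconclusive = no clear call, values can overlap the other calls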;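 note: cells exposed to compound for four days before flow analysis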
# Granule exo inh: blocks lytic granule exocytosis; TALL-104 LAMP-1 surface exposure, flow cytometry; cells stimulated with thapsigargin and PMA; inhibition, % at 10 µM; actives 0.66% (n = 360,000); AID 651702;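 active = inhibition above about 55%, limit read from the data; inconclusive = no clear call, values can overlap the other calls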
# EBI2 antag: EBI2 (human) antagonism; inhibition, % at 5 µM; P32249; EBI2 beta-arrestin recruitment, luminescence, 7a,25-OHC stimulated; actives 0.81% (n = 360,000); in the data active = inhibition above about 38%;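 note: enzyme fragment complementation signal reports receptor beta-arrestin coupling in cells; 0% = agonist plus DMSO wells and 100% = wells without agonist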
# MC4R barr agon: agonists of human melanocortin 4 receptor (MC4R) beta-arrestin; P32245; U2OS MC4R beta-arrestin complementation, luminescence; percent of melanotan II response, DMSO zero; activation, % at 8.9 µM; actives 0.98% (n = 360,000); AID 540308;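 active = activation above a per-plate cutoff, the mean activation of sample wells on that plate plus 3 SD, cut at about 8% in these data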
# The depositor's hits bear a star; i = inactive; ? = inconclusive; · = no result given; + = active, no number; ! = a repeat was not active.
SMILES,MC4R antagonist,Myeloid diff 2,Granule exo inh,EBI2 antag,MC4R barr agon
Cc1ccc(/C=N/NC(=O)c2ccc(NC(=O)c3ccc(Cl)cc3)cc2)o1,-6,i,0,3,-2
COC(=O)[C@@]1(Cc2ccccc2)[C@H]2C(=O)N(C)C(=O)[C@H]2[C@H]2CN=C(SCc3ccccc3)N21,-2,i,5,1,1
O=C1CN(C(=O)c2ccc3nc(Cc4cccc(Cl)c4)oc3c2)CCN1,10,i,-4,5,-3
CCN(CC)C(=O)COc1ccc(N(C)S(=O)(=O)c2ccc(NC(C)=O)cc2)cc1,2,i,-2,9,-1
COc1cc2cc(C(=O)N3CCN(Cc4ccc5c(c4)OCO5)CC3)[nH]c2cc1OC,19,?,-6,13,2
O=C1NC(=O)/C(=C/C(=O)N2CCOCC2)S1,8,i,12,8,-3
COC(=O)c1cc(=O)n(CCc2ccccc2F)c(=Nc2ccc(F)c(Cl)c2)s1,14,i,-3,69*,1
CCc1nc2ccccc2c(C(=O)O)c1C,0,i,1,-15,-3
COc1ccccc1N=Nc1c(O)[nH]c2ccc(Br)cc12,2,+,7,-2,0
CCOc1ccc2nc(SCC(=O)N3CCCc4ccccc43)sc2c1,-5,i,-3,13,-2
O=S(=O)(c1ccc(Cl)cc1)N1CN(CC2CCCO2)c2nc3ccccc3nc21 (stereo not drawn),16,i,3,6,-1
COC(=O)c1cc(NC(=O)CCc2c(C)nc3ncnn3c2C)cc(C(=O)OC)c1,1,+,0,4,-1
O=C(CN1CCOCC1)c1c[nH]c2ccccc12,3,i,-1,-5,-2
CCOc1ccccc1C(=O)NC(C)CCc1ccccc1 (stereo not drawn),4,i,42,0,2
O=C(NCc1cccnc1)/C(=C/c1ccc(-c2cccc(Cl)c2)o1)S(=O)(=O)c1ccccc1,1,i,7,3,1
CCN(CC)S(=O)(=O)c1ccc(C(=O)NC(=S)N(CCC#N)Cc2cccnc2)cc1,4,i,0,-6,-2
COc1nc(-c2ccccc2)cc(-c2ccc3c(c2)OCO3)c1C#N,5,+,10,16,-2
Cc1ccc(NC(=O)c2ccc(COc3ccccc3[N+](=O)[O-])o2)nc1,8,+,1,0,-1
Cc1c2cnn(CC(=O)Nc3c(F)c(F)cc(F)c3F)c(=O)c2c(C)n1Cc1ccccc1F,22,i,1,-9,25*
NC(=O)C1=C[C@@H](c2csc3ccccc23)C[C@@H](OCCCCO)O1,6,+,8,0,1
C=CCn1c(C)c(C(C)=O)c(N2CCCC2)nc1=S,3,i,2,-2,2
O=C(NCCCN1CCOCC1)c1ccc2c(=O)n(Cc3ccc(Cl)cc3)c(=S)[nH]c2c1,20,i,28,15,0
NS(=O)(=O)c1ccc(CCNC(=O)C2CCN(S(=O)(=O)c3ccc(Br)s3)CC2)cc1,-3,i,-1,-7,-2
O=S(=O)(Nc1cccc(S(=O)(=O)N2CCCC2)c1)c1cccc(Br)c1,-6,i,-1,6,-1
CN(C)c1ccc(/C=C2/C[N+](C)(C)C/C(=C/c3ccc(N(C)C)cc3)C2=O)cc1,-32,·,-4,-17,-5
SMILES,MC4R antagonist,Myeloid diff 2,Granule exo inh,EBI2 antag,MC4R barr agon
CCN1CCN(CCCNC(=O)c2ccc(/C=C3/Sc4ccccc4N(Cc4ccccc4F)C3=O)cc2)CC1,-2,i,70*,14,7
O=C(Nc1cccc(-c2nc3cccnc3s2)c1)c1cccnc1Cl,-1,i,-2,-2,2
Cc1nn(CC(=O)N2CCN(c3ccccc3)CC2)c(C)c1[N+](=O)[O-],1,+,6,28,2
O=C(N/N=C/c1c(F)cccc1Cl)C(=O)N1CCCCCC1,-1,i,-1,5,3
C#CCSc1nnc(-c2cccc3ccccc23)o1,4,+,-4,-6,0
CCCOc1cccc(-c2nn(-c3ccccc3)cc2/C=C(\C#N)C(=O)NCCCn2ccnc2)c1,-3,+,17,17,-1
CC(=O)c1cccc(NC(=O)C(C)OC(=O)CN2C(=O)NC(C)(C)C2=O)c1 (stereo not drawn),-1,i,-7,-10,1
CC1(C)Cc2c(sc(NC(=O)c3ccc(C(=O)c4ccccc4)cc3)c2C(N)=O)C(C)(C)N1,14,+,16,19,2
CCCCN(Cc1ccco1)C(=O)c1cc2c(=O)[nH]c3ccc(C)cc3c2s1,8,i,6,2,36*
Cc1ccc(S(=O)(=O)N2CCOCC2)cc1NC(=O)CNC(C)c1ccccc1 (stereo not drawn),0,i,12,2,-1
COc1cc(C(Nc2ccccn2)c2ccc3ccc(C)nc3c2O)cc(OC)c1O (stereo not drawn),-8,?,105*,1,-4
Brc1ccc2c(c1)OCCOCCOc1cc(Br)ccc1OCCOCCOCCO2,8,?,60*,26,3
C#Cc1ccc([C@@H]2C=C(C(=O)N3CCOCC3)O[C@H](OCCCCO)C2)cc1,-2,+,17,0,0
CCOC(=O)[C@]12CCC=C1N(Cc1ccc3c(c1)OCO3)C(=O)[C@H](CC(=O)NCc1ccccc1)C2,·,i,-12,-2,·
COc1cc(OC)cc(C(=O)NC(=S)Nc2ccc3c4c(cccc24)CC3)c1,-1,+,-2,3,-1
NC[C@@H]1O[C@H](C23CC4CC(CC(C4)C2)C3)Cc2c1ccc(O)c2O,-22,+,6,·,0
COC(=O)Nc1ccc(S(=O)(=O)N2CCC(C(=O)NC3CCCCC3)CC2)cc1,5,+,-2,-7,-4
Nc1nonc1C(=O)NCCN=Cc1cc(Cc2ccccc2)cc(Br)c1O,5,i,13,-3,9.2*
CCCC(=O)N1CCCC1(C)C(=O)Nc1ccc(-n2cncn2)cc1 (stereo not drawn),9,i,-6,-8,2
CC(C)CC(NC(N)=O)C(=O)NCc1ccccc1Cl (stereo not drawn),0,+,1,5,-2
CC/C(O)=C1\C(=O)CC(c2ccccc2)CC1=NCCc1c(C)[nH]c2ccc(C)cc12 (stereo not drawn),12,+,-4,-10,-1
CCC(C)Sc1cccc(-c2nc3cc(C)ccn3c2NC2CCCCC2)c1 (stereo not drawn),20,+!,57*!,14,4
O=C(NCCc1ccccc1)c1cccc(NC(=O)C2CCC2)c1,3,i,-6,-9,0
Cc1ccc(/C=C/S(=O)(=O)NCC(=O)OCC(=O)N2CC(=O)Nc3ccccc32)cc1,9,i,7,0,0
NC(=O)c1ccc[n+](CC(=O)OCCC23CC4CC(CC(C4)C2)C3)c1,2,i,1,-2,0
O=C(c1cc2cc([N+](=O)[O-])ccc2oc1=O)N1CCN(C2CCCCC2)CC1,8,i,15,0,-3
CCCNC(=O)C(Cc1ccccc1)NS(=O)(=O)c1ccc2c(c1)c(=O)n(C)c(=O)n2C (stereo not drawn),7,i,8,-4,1
